Results from different studies.
Each line is one published result; the experiments were not run side by side.
Target: Voltage-gated inwardly rectifying potassium channel KCNH2 (KCNH2, Homo sapiens, UniProt Q12809)

`CC(C)(C)c1sc2ncnc(Oc3c(F)cccc3OC(F)(F)F)c2c1-c1ccc(Cl)cc1` gave an inhibition of over 50% (ligand displacement, radioligand; 10 µM).
With `COc1cc(N)c(Cl)cc1C(=O)NC1CCN(CCCOc2ccc(F)cc2)CC1OC` (stereo not drawn) the inhibition was 3.11% (ion current, inhibitor, patch clamp; HEK293; 100 pM, pH 7.4).
With `COC1=CC(c2ccc[nH]2)=N/C1=C\c1[nH]c(Cc2ccc(OC(F)(F)F)cc2)cc1Cc1ccc(OC(F)(F)F)cc1` the inhibition was 26.6% (ion current, inhibitor, patch clamp; 50 µM).
The inhibition of `NC/C(=C\F)COc1cccc(Cn2c(=S)[nH]c(=O)c3[nH]cnc32)c1` is reported as 3.8% (ion current, inhibitor; 10 µM).
`CCOC(=O)C1=C(CN2CCC[C@@H]2C(=O)Nc2ccc(B(O)O)cc2)NC(c2nccs2)=N[C@H]1c1ccc(F)cc1Br` gave an inhibition of 14.6% (ion current, inhibitor, patch clamp; HEK293; 1 µM, pH 7.4).
With `CN1C[C@H](COc2nccc3c(NCc4ccco4)cc(Cl)nc23)OC1=O` the inhibition was 37.1% (ion current, inhibitor; HEK293; 30 µM).
The inhibition of `CC(=O)N1CCC(C(=O)N2CCN3C(=O)c4cc(-c5ccccc5)ccc4NC(=O)C3C2)CC1` (stereo not drawn) is reported as 4% (ion current, inhibitor, patch clamp; HEK293; 10 µM).
`Cn1cc2c(C(=O)O)ccc(NS(=O)(=O)c3ccc(OCC4CCC4)c(Cl)c3)c2n1` gave an IC50 of over 10 µM (ion current).
For `CCCN1CCCC[C@H]1C(=O)Nc1c(C)cccc1C`, the inhibition was 82.3% (ion current, inhibitor, patch clamp; 100 µM).
